Results as given in article PMC6106105 (Journal of the Endocrine Society, 2018).
Read-outs that look alike come from different tables or passages of the source. Numbered stars: 1 amine (or outer) side, 2 acyl side, 3 side chain; on linkers, the order of the positions; unused ones are H or OH. Square brackets hold non-standard residues; d marks the D form. Side chains are listed from the residue outwards. Peptide text beside a SMILES is read from it. * marks the point of attachment. Ethylenediamine = C(CN[*:2])N[*:1]; Hyp = O=C(O)[C@@H]1C[C@@H](O)CN1; Phg = N[C@H](C(=O)O)c1ccccc1; CO = O=C([*:1])[*:2]; Bn = c1ccc(C*)cc1

Columns and labels:
GH4C1 cells = assay: Membrane potential; format: cell-based, rat; conditions: for hyperpolarization response (agonist, in words): 100 nM (Fig. 3A)
In short: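 Rat GH4C1 cells grown in F12 with 12.5% horse serum and 2.5% FBS, plated 150,000/well on poly-D-ornithine. Loaded 30 min with FLIPR Membrane Potential blue dye in HEPES-buffered saline, pH 7.4, then equilibrated 15 min at 37°C. After 30 s baseline, agonist was added and fluorescence read for 180 s (ex 530/em 565 nm). Output was F1/F0 minus control trace, averaged over three wells.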

rat Sstr2A [1] = target: T1, rat Sstr2A (Rattus norvegicus, UniProt P30680); assay: Membrane potential; format: cell-based; conditions: read-out: Hyperpolarization Emax
T1 sequence (P30680 whole entry): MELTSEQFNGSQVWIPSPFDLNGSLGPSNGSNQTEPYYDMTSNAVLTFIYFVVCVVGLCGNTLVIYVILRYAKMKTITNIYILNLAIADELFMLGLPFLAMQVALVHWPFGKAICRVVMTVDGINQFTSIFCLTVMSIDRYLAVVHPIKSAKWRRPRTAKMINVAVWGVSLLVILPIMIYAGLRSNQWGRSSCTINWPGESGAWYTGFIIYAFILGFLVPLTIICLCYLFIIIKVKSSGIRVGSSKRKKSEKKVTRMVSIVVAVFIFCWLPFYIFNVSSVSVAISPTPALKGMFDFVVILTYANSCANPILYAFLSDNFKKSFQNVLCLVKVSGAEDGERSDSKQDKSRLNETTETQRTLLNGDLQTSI

rat Sstr2A [2] = target: T1, rat Sstr2A; format: cell-based; conditions: for Emax: read-out: cAMP Emax
rat Sstr2A [3] = target: T1, rat Sstr2A; assay: Sstr2A receptor internalization, cell surface ELISA in GH12C1-Sstr2A cells; format: cell-based; conditions: for Emax: read-out: Internalization Emax

Compound	Emax at 0.1 µM (rat Sstr2A [1]) [%]	Emax (rat Sstr2A [2]) [%]	Emax (rat Sstr2A [3]) [%]	hyperpolarization response (agonist, in words) (GH4C1 cells)	further results
H-p-Chloro-Phe-D-Cys-β-(3-pyridyl)-Ala-D-Trp-Lys-tBu-Gly-Cys-2-Nal-NH2 trifluoroacetate salt [PRL-2915]					effect on hyperpolarization response produced by SS14 (GH4C1 cells; PRL-2915 (1 µM), SS14 (1 µM), 15 minutes pretreatment): eliminated most of the hyperpolarization response
Des-AA^1,2,5-[DTrp^8,IAmp^9,^125ITyr^11]-Cbm-SRIF [Rivier #27]				largely ineffective	
C[C@H](N)C(=O)NCC(=O)N[C@H]1CSSC[C@@H](C(=O)O)NC(=O)[C@H](CO)NC(=O)[C@H]([C@@H](C)O)NC(=O)[C@H](Cc2ccccc2)NC(=O)[C@H]([C@@H](C)O)NC(=O)[C@H](CCCCN)NC(=O)[C@H](Cc2c[nH]c3ccccc23)NC(=O)[C@H](Cc2ccccc2)NC(=O)[C@H](Cc2ccccc2)NC(=O)[C@H](CC(N)=O)NC(=O)[C@H](CCCCN)NC1=O [SS14, Somatostatin]	100	100	100		

Further lines, with some results ahead:

Emax at 0.1 µM (rat Sstr2A [1]) [%]	Emax (rat Sstr2A [2]) [%]	Emax (rat Sstr2A [3]) [%]	Compound	hyperpolarization response (agonist, in words) (GH4C1 cells)	further results
107	100	100	C[C@@H](O)[C@@H]1NC(=O)[C@H](CCCCN)NC(=O)[C@@H](Cc2c[nH]c3ccccc23)NC(=O)[C@H](Cc2ccccc2)NC(=O)[C@@H](NC(=O)[C@H](N)Cc2ccccc2)CSSC[C@@H](C(=O)N[C@H](CO)[C@@H](C)O)NC1=O [Octreotide, octreotide]	equivalent to that of SS14	
	100	5	NCCCC[C@@H]1NC(=O)[C@@H](Cc2c[nH]c3ccccc23)NC(=O)[C@H](c2ccccc2)NC(=O)[C@@H]2C[C@@H](OC(=O)NCCN)CN2C(=O)[C@H](Cc2ccccc2)NC(=O)[C@H](Cc2ccc(OCc3ccccc3)cc2)NC1=O [SOM230, pasireotide diaspartate] (cyclo([Hyp]([CO-Ethylenediamine])[Phg][dW]KY(Bn)F); ring closure inferred)		Emax at 1 µM (rat Sstr2A [1]): 5%; EC50 (rat Sstr2A [2]): 0.058 ± 0.007 µM; Kd (rat Sstr2A [3]): 0.243 ± 0.063 µM; shift in SS14 potency for receptor internalization after SOM230 pretreatment (Schild-plot analysis) (rat Sstr2A [3]; SOM230 2 µM, 5-minute pretreatment, kept present throughout): 8.7 fold
